Measurements published in ChEMBL document CHEMBL5335820, “Novel quinolinepiperazinyl-aryltetrazoles targeting the blood stage of Plasmodium falciparum” (RSC Med Chem, 2024).
Activity calls are given as the source filed them. The calls are words filed in the database; no cut-off is given here.

Tests used:
[1] = system: Plasmodium falciparum; test: Antiplasmodial activity against chloroquine resistant Plasmodium falciparum INDO infected in human erythrocytes assessed as inhibition of parasite growth incubated for 72 hrs by SYBR green I staining based fluorescence plate reader analysis; type: functional, organism-based; conditions: Erythrocyte
Method in brief: (§1)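 Pf3D7 or PfINDO was cultured in O+ human erythrocytes at 37 °C under 5% O2/5% CO2/90% N2 and ring-synchronised with 5% sorbitol. Cultures were exposed to 0–100 μM in triplicate for 72 h, with final DMSO 0.4%. After SYBR Green I lysis buffer (1 h, dark, 37 °C), fluorescence was read at 485/530 nm. Chloroquine-well counts were subtracted as background, and IC50 was obtained by non-linear regression.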

[2] = Resistance index, ratio of IC50 of chloroquine resistant Plasmodium falciparum INDO to chloroquine sensitive Plasmodium falciparum 3D7; type: functional
Method in brief: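 Resistance index = IC50 against PfINDO / IC50 against Pf3D7. Both IC50s came from 72 h SYBR Green I assays.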

[3] = Toxicity in mouse assessed as drowsiness at 100 mg/kg, po measured after 45 mins; type: organism-based; conditions: in vivo, 0.75 h
Method in brief: (§2)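 Acute oral toxicity per OECD 423. Mice were fasted 4 h, given a single 100 mg/kg oral dose, and observed for 45 min for signs of acute toxicity, compared with untreated controls.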

[4] = Cytotoxicity against human Huh-7 cells assessed as reduction in cell viability incubated for 24 hrs by MTT assay; type: toxicity, cell-based
[5] = Toxicity in mouse assessed as death at 100 mg/kg, po measured after 45 mins; type: organism-based; conditions: in vivo, 0.75 h; method in brief: as §2
[6] = system: Plasmodium falciparum; test: Antimalarial activity against chloroquine resistant trophozoites-stage Plasmodium falciparum INDO infected in human erythrocytes assessed as inhibition of parasite growth incubated for 12 hrs; type: functional, organism-based; conditions: Erythrocyte
Method in brief: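 PfINDO cultures were staged at 0–6 h (rings), 18–22 h (trophozoites), 30–34 h (early schizonts) and 40–44 h (late schizonts) post-invasion. Each was exposed to varying concentrations for 12 h, washed free of compound by centrifugation, and grown 48 h in drug-free medium. IC50 came from growth curves, with untreated culture as 100% and chloroquine-treated culture as 0% growth.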

[7] = Toxicity in mouse assessed as diarrhea at 100 mg/kg, po measured after 45 mins; type: organism-based; conditions: in vivo, 0.75 h; method in brief: as §2
[8] = Toxicity in mouse assessed as effect on urination at 100 mg/kg, po measured after 45 mins; type: organism-based; conditions: in vivo, 0.75 h; method in brief: as §2
[9] = Toxicity in mouse assessed as coma at 100 mg/kg, po measured after 45 mins; type: organism-based; conditions: in vivo, 0.75 h; method in brief: as §2
[10] = Toxicity in mouse assessed as changes in skin at 100 mg/kg, po measured after 45 mins; type: organism-based; conditions: in vivo, 0.75 h; method in brief: as §2
[11] = Toxicity in mouse assessed as effect on rate of respiration at 100 mg/kg, po measured after 45 mins; type: organism-based; conditions: in vivo, 0.75 h; method in brief: as §2
[12] = system: Plasmodium falciparum; test: Antiplasmodial activity against chloroquine resistant Plasmodium falciparum INDO trophozoites infected in human erythrocytes assessed as increase in reactive oxygen species level at 2 times IC50 concentration incubated for 8 hrs by H2DCFDA staining based fluorescence analysis; type: functional, organism-based; conditions: Erythrocyte
Method in brief: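 PfINDO trophozoites (24–28 h post-invasion), 2% parasitemia, 2% haematocrit, were loaded with CM-H2DCFDA (5 μM, 30 min) and washed with PBS. They were then treated at 2× IC50 for 8 h, and DCF fluorescence was read at 530 nm. Controls were 100 μM H2O2 (positive) and 0.4% DMSO (negative). Triplicate biological samples.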

[13] = Cytotoxicity against human HEK293 cells assessed as reduction in cell viability incubated for 24 hrs by MTT assay; type: toxicity, cell-based
[14] = system: Plasmodium berghei; test: Antimalarial activity against Plasmodium berghei ANKA infected in mouse model of malaria assessed as reduction in parasite infection by measuring median survival at 100 mg/kg, po; type: functional
[15] = Toxicity in mouse assessed as change in body weight at 100 mg/kg, po measured after 45 mins; type: organism-based; conditions: in vivo, 0.75 h; method in brief: as §2
[16] = Binding affinity to Plasmodium falciparum GAP50 assessed as equilibrium dissociation constant by SPR analysis
Method in brief: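 GAP50 at 50 μg ml−1 in 10 mM acetate pH 4.5 was amine-coupled (EDC/NHS) onto a CM5 chip. Analytes at several concentrations in 5% DMSO/1× PBS; association 60 s, dissociation 120 s, flow 30 μl min−1. Regeneration with 10 mM glycine pH 3.0 for 30 s. Sensorgrams fitted to a 1:1 Langmuir model giving ka, kd and KD.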

[17] = system: Plasmodium falciparum; test: Antiplasmodial activity against chloroquine resistant early ring stage Plasmodium falciparum INDO infected in human erythrocytes assessed as reduction in parasite growth at 10 times IC50 concentration preincubated for 6 hrs followed by media replacement without compound for 66 hrs and measured after 72 hrs by Giemsa-staining based analysis; type: functional, organism-based; conditions: Erythrocyte
Method in brief: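 Ring-stage survival assay. PfCam3.1R539T or PfINDO rings (0–3 h post-invasion), 1% parasitemia, 2% haematocrit, were exposed to 10× IC50 for 6 h. Compound was removed by three PBS washes, then cultures were grown 66 h in fresh medium. At 72 h, stage progression was assessed on Giemsa smears and revival by SYBR Green I lysis. Triplicate biological samples.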

[18] = system: Plasmodium falciparum; test: Binding affinity to Plasmodium falciparum GAP50 assessed as association constant by SPR analysis
Method in brief: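 SPR: GAP50 at 50 μg/ml in 10 mM acetate pH 4.5 was immobilised on a CM5 chip by EDC/NHS coupling. Analytes were run in 5% DMSO/PBS at 30 μl/min, with 60 s association and 120 s dissociation. The chip was regenerated with 10 mM glycine pH 3.0 for 30 s. Fits used a 1:1 Langmuir model.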

[19] = system: Plasmodium falciparum; test: Antiplasmodial activity against chloroquine sensitive Plasmodium falciparum 3D7 infected in human erythrocytes assessed as inhibition of parasite growth at 100 uM incubated for 72 hrs by SYBR green I staining based fluorescence plate reader analysis relative to control; type: functional; conditions: 3D7, Erythrocyte
Method in brief: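 Pf3D7 grown in O+ human erythrocytes at 4% haematocrit, Albumax (0.05%)-RPMI, 37 °C, 5% O2/5% CO2/90% N2, sorbitol-synchronised at ring stage. Single-point screen at 100 μM, final DMSO 0.4%, triplicate wells, 72 h. Read-out by SYBR Green I lysis buffer (Tris pH 7.5, EDTA, saponin, Triton X-100), 1 h dark at 37 °C, ex 485/em 530 nm. Growth expressed relative to untreated culture.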

[20] = Toxicity in mouse assessed as effect on water intake at 100 mg/kg, po measured after 45 mins; type: organism-based; conditions: in vivo, 0.75 h; method in brief: as §2
[21] = system: Plasmodium falciparum; test: Antiplasmodial activity against chloroquine sensitive Plasmodium falciparum 3D7 infected in human erythrocytes assessed as inhibition of parasite growth incubated for 72 hrs by SYBR green I staining based fluorescence plate reader analysis; type: functional, organism-based; conditions: 3D7, Erythrocyte; method in brief: as §1
[22] = system: Plasmodium falciparum; test: Additive antiplasmodial activity against multidrug-resistant Plasmodium falciparum Cam3.1R539T infected in human erythrocytes at 8 times IC50 concentration incubated for 72 hrs in presence of artemisinin by SYBR green I staining based fluorescence assay; type: functional, organism-based; conditions: Erythrocyte
Method in brief: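 P. falciparum Cam3.1R539T in O+ human erythrocytes, 1% parasitemia, 2% haematocrit. 8× IC50 stocks of test compound and standard drug were mixed at molar ratios 4:1, 3:2, 2:3 and 1:4, then serially diluted two-fold. Plates were incubated 72 h at 37 °C and read by SYBR Green I lysis. Controls were 0.4% DMSO (100% growth) and 4 μM chloroquine (0% growth). ΣFIC = FICA + FICB; <1 synergistic, 1.0–2.0 additive, >2.0 antagonistic.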

SMILES | IC50 [1] [nM] | Ratio IC50 [2] | Activity [3] | CC50 at 24 h [4] [nM] | Activity [5] | IC50 [6] [nM] | Activity [7] | Activity [8] | Activity [9] | Activity [10] | Activity [11] | Activity [12] | CC50 at 24 h [13] [nM] | Survival [14] [days] | Activity [15] | Kd [16] [nM] | Activity [17] | Ka [18] [M⁻¹ s⁻¹] | inhibition at 100 µM [19] [%] | Activity [20] | other results
O=C(Cn1nnc(-c2cccc([N+](=O)[O-])c2)n1)N1CCN(c2ccnc3cc(Cl)ccc23)CC1 | 1790 | 0.8 | Non-Toxic | 400000 | Non-Toxic | 2720 | Non-Toxic | Non-Toxic | Non-Toxic | Non-Toxic | Non-Toxic | Active | > 400000 | 22 | Non-Toxic | < 100000 | inactive | 1920 | > 50 | Non-Toxic | IC50 [21]: 2230 nM; Activity [22]: Active
Clc1ccc2c(N3CCN(CCCn4nnc(-c5ccc(Br)cc5)n4)CC3)ccnc2c1 | 2250 | 1.21 | Non-Toxic | 288000 | Non-Toxic | 2160 | Non-Toxic | Non-Toxic | Non-Toxic | Non-Toxic | Non-Toxic | Active | 400000 | 28 | Non-Toxic | < 100000 | inactive | 2610 | > 50 | Non-Toxic | IC50 [21]: 1850 nM; Activity [22]: Active
